In brackets after ≈: the same amount, converted by molar mass.
Key:
[1] = system: Human alphaherpesvirus 1; experiment: Inhibitory concentration against HSV type 1 strain Mc Intyre in human embryonic skin muscle (ESM) fibroblast cell culture; format: functional
In short: (§1)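 Assay in human embryonic skin-muscle (ESM) cells grown in 96-well trays. The value is the concentration that reduces virus-induced cytopathicity by 50%. Single representative experiment.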

[2] = system: Human alphaherpesvirus 1; experiment: Inhibitory concentration against HSV type 1 strain F in human embryonic skin muscle (ESM) fibroblast cell culture; format: functional; in short: as §1
[3] = system: Cytomegalovirus; experiment: Inhibitory concentration against CMV strain Davis in human embryonic lung (HEL) cell culture; format: functional; conditions: Human betaherpesvirus 5
In short: (§2)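 Plaque-reduction assay in human embryonic lung (HEL) cells grown in 96-well trays. The value is the concentration that reduces virus plaque formation by 50%. Single representative experiment.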

[4] = system: L1210; experiment: Inhibitory concentration required to reduce the growth of murine L1210 cells by 50%; format: functional, cell-based; conditions: Mus musculus
In short: (§3)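 Cytostatic assay. The value is the concentration that reduces the growth (viability) of the cells by 50%.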

[5] = system: Vaccinia virus; experiment: Inhibitory concentration against VV in human embryonic skin muscle (ESM) fibroblast cell culture; format: functional; conditions: Orthopoxvirus vaccinia
[6] = system: MOLT-4; experiment: Inhibitory concentration required to reduce the growth of human MOLT-4 cells by 50%; format: functional, cell-based; in short: as §3
[7] = system: Human immunodeficiency virus 1; experiment: Inhibitory concentration required to achieve 50% protection of MT-4 cells against cytopathicity of […]; format: functional, organism-based; conditions: Human immunodeficiency virus 1, MT4
In short: (§4)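 MT-4 cells infected with HIV-1 (strain III_B) or HIV-2 (strain ROD). The value is the concentration that protects the cells from virus cytopathicity by 50%.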

[8] = system: Human alphaherpesvirus 3; experiment: (§5) Inhibitory concentration against TK-VZV strain YS-R in human embryonic lung (HEL) cell culture; format: functional; in short: as §2
[9] = system: Human alphaherpesvirus 3; experiment: Inhibitory concentration against TK-VZV strain 07-1 in human embryonic lung (HEL) cell culture; format: functional
[10] = system: Human alphaherpesvirus 1; experiment: Inhibitory concentration against HSV type 1 strain KOS in human embryonic skin muscle (ESM) fibroblast cell culture; format: functional
[11] = system: Human immunodeficiency virus 2; experiment: Inhibitory concentration required to achieve 50% protection of MT-4 cells against cytopathicity of […]; format: functional, organism-based; conditions: Human immunodeficiency virus 2, MT4; in short: as §4
[12] = system: Human alphaherpesvirus 3; experiment: Inhibitory concentration against VZV strain YS in human embryonic lung (HEL) cell culture; format: functional
[13] = system: Human alphaherpesvirus 3; experiment: Inhibitory concentration against VZV strain OKA in human embryonic lung (HEL) cell culture; format: functional
[14] = system: ESM; experiment: Inhibitory concentration required for morphologic alteration in normal cell in human embryonic skin muscle (ESM) fibroblast cell culture; format: functional
In short: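 Uninfected ESM cells in 96-well trays, examined under the microscope. The value is the minimal concentration that causes a detectable change in normal cell morphology. Tested up to 400 μg/mL. Single representative experiment.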

[15] = system: HEL; experiment: Inhibitory concentration required to inhibit cell growth by 50% in human embryonic lung (HEL) cell culture; format: functional
In short: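 Uninfected HEL cells grown in 96-well trays. The value is the concentration that reduces cell growth by 50%. Single representative experiment.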

[16] = system: CCRF-CEM; experiment: Inhibitory concentration required to reduce the growth of human CEM cells by 50%; format: functional, cell-based; in short: as §3
[17] = system: Cytomegalovirus; experiment: Inhibitory concentration against CMV strain AD169 in human embryonic lung (HEL) cell culture; format: functional; conditions: Human betaherpesvirus 5; in short: as §2
[18] = system: Human alphaherpesvirus 2; experiment: Inhibitory concentration against HSV type 2 strain 196 in human embryonic skin muscle (ESM) fibroblast cell culture; format: functional; in short: as §1
[19] = system: Human alphaherpesvirus 1; experiment: Inhibitory concentration against TK-HSV type 1 strain B2006 in human embryonic skin muscle (ESM) fibroblast cell culture; format: functional; in short: as §1
[20] = system: Human alphaherpesvirus 2; experiment: Inhibitory concentration against HSV type 2 strain Lyons in human embryonic skin muscle (ESM) fibroblast cell culture; format: functional; in short: as §1
[21] = system: MT4; experiment: Inhibitory concentration required to reduce the growth of human MT-4 cells by 50%; format: functional, cell-based; in short: as §3
[22] = system: Human alphaherpesvirus 2; experiment: Inhibitory concentration against HSV type 2 strain G in human embryonic skin muscle (ESM) fibroblast cell culture; format: functional; in short: as §1
[23] = system: Vesicular stomatitis virus; experiment: Inhibitory concentration against VSV in human embryonic skin muscle (ESM) fibroblast cell culture; format: functional
[24] = system: FM3A; experiment: Inhibitory concentration required to reduce the growth of murine FM3A cells by 50%; format: functional, cell-based; conditions: Mus musculus; in short: as §3
[25] = system: Human alphaherpesvirus 3; experiment: as §5; format: functional; remark: listed apart in the source

Compound	MIC [1]	MIC [2]	MIC [3]	IC50 [4]	MIC [5]	IC50 [6]	IC50 [7]	MIC [9]	MIC [10]	IC50 [11]	MIC [12]	MIC [13]	MIC [14]	MIC [15]	IC50 [16]	MIC [17]	MIC [18]	MIC [19]	MIC [20]	IC50 [21]	other results
Nc1ncnc2c1ncn2[C@@H]1CO[C@H](CO)[C@@H](O)C1	20 µg/mL (≈ 75.4 µM)	4 µg/mL (≈ 15.1 µM)	> 10 µg/mL	> 100 µg/mL	40 µg/mL (≈ 151 µM)	> 100 µg/mL	> 4 µg/mL	10 µg/mL (≈ 37.7 µM)	7 µg/mL (≈ 26.4 µM)	> 4 µg/mL	4 µg/mL (≈ 15.1 µM)	4 µg/mL (≈ 15.1 µM)	> 400 µg/mL	> 50 µg/mL	> 100 µg/mL	> 10 µg/mL	0.04 µg/mL (≈ 0.151 µM)	150 µg/mL (≈ 565 µM)	1 µg/mL (≈ 3.77 µM)	12.5 µg/mL (≈ 47.1 µM)	MIC [8]: 3.2 µg/mL (≈ 12.1 µM); MIC [22]: 7 µg/mL (≈ 26.4 µM); MIC [23]: > 200 µg/mL; IC50 [24]: 97.5 µg/mL (≈ 368 µM)
Nc1ccn(C2COC(CO)C(O)C2)c(=O)n1 (stereo unspecified)	2 µg/mL (≈ 8.29 µM)	1 µg/mL (≈ 4.15 µM)	0.75 µg/mL (≈ 3.11 µM)	29 µg/mL (≈ 120 µM)	2 µg/mL (≈ 8.29 µM)	0.87 µg/mL (≈ 3.61 µM)	> 0.8 µg/mL	0.75 µg/mL (≈ 3.11 µM)	0.7 µg/mL (≈ 2.9 µM)	> 0.8 µg/mL	0.27 µg/mL (≈ 1.12 µM)	0.04 µg/mL (≈ 0.166 µM)	> 400 µg/mL	2 µg/mL (≈ 8.29 µM)	1.4 µg/mL (≈ 5.8 µM)	0.64 µg/mL (≈ 2.65 µM)	0.02 µg/mL (≈ 0.0829 µM)	4 µg/mL (≈ 16.6 µM)	0.02 µg/mL (≈ 0.0829 µM)	1.1 µg/mL (≈ 4.56 µM)	MIC [25]: 0.64 µg/mL (≈ 2.65 µM); MIC [22]: 0.04 µg/mL (≈ 0.166 µM); MIC [23]: > 400 µg/mL; IC50 [24]: 28 µg/mL (≈ 116 µM)
Cc1cn(C2COC(CO)C(O)C2)c(=O)[nH]c1=O (stereo unspecified)	7 µg/mL (≈ 27.3 µM)	40 µg/mL (≈ 156 µM)	> 10 µg/mL	> 100 µg/mL	> 400 µg/mL	> 100 µg/mL	36 µg/mL (≈ 140 µM)	> 100 µg/mL	40 µg/mL (≈ 156 µM)	> 100 µg/mL	> 100 µg/mL	> 100 µg/mL	> 400 µg/mL	> 50 µg/mL	> 100 µg/mL	> 10 µg/mL	40 µg/mL (≈ 156 µM)	> 400 µg/mL	20 µg/mL (≈ 78 µM)	> 100 µg/mL	MIC [25]: 100 µg/mL (≈ 390 µM); MIC [22]: 150 µg/mL (≈ 585 µM); MIC [23]: > 400 µg/mL; IC50 [24]: > 100 µg/mL
Nc1nc(O)c2ncn([C@@H]3CO[C@H](CO)[C@@H](O)C3)c2n1	0.7 µg/mL (≈ 2.49 µM)	0.2 µg/mL (≈ 0.711 µM)	1.2 µg/mL (≈ 4.27 µM)	5.4 µg/mL (≈ 19.2 µM)	7 µg/mL (≈ 24.9 µM)	14 µg/mL (≈ 49.8 µM)	> 4 µg/mL	4 µg/mL (≈ 14.2 µM)	0.2 µg/mL (≈ 0.711 µM)	> 4 µg/mL	0.1 µg/mL (≈ 0.356 µM)	0.9 µg/mL (≈ 3.2 µM)	> 400 µg/mL	20 µg/mL (≈ 71.1 µM)	21 µg/mL (≈ 74.7 µM)	1.5 µg/mL (≈ 5.33 µM)	0.02 µg/mL (≈ 0.0711 µM)	20 µg/mL (≈ 71.1 µM)	0.01 µg/mL (≈ 0.0356 µM)	21 µg/mL (≈ 74.7 µM)	MIC [25]: 2.8 µg/mL (≈ 9.95 µM); MIC [22]: 0.1 µg/mL (≈ 0.356 µM); MIC [23]: > 2 µg/mL; IC50 [24]: 12.3 µg/mL (≈ 43.7 µM)

Reference: ChEMBL document CHEMBL1126736, “Synthesis and antiherpes virus activity of 1,5-anhydrohexitol nucleosides” (J Med Chem, 1993)
